{
  "source": "ChEMBL document CHEMBL4038333",
  "about": "“Nonacidic Farnesoid X Receptor Modulators” (J Med Chem, 2017)",
  "type_in_all_cases": "cell-based",
  "key": {"[1]": {"target": "T1, Bile acid receptor (Homo sapiens) (UniProt Q96RI1)", "T1 sequence (whole entry)": "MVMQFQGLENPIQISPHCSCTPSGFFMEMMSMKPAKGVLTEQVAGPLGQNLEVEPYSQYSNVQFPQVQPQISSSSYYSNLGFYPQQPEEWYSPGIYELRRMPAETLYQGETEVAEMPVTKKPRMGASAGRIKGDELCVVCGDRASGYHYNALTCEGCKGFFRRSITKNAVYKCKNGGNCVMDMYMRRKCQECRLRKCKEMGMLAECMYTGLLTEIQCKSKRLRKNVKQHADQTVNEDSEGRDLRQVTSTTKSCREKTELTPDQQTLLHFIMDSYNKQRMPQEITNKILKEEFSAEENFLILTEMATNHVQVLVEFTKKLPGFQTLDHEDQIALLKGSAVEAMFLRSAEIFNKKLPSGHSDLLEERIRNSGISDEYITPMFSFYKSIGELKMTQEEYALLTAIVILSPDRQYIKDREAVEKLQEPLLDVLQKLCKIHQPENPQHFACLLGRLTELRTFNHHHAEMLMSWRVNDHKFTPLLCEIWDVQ", "experiment": "Modulation of FXR in human HepG2 cells assessed as induction of OSTalpha mRNA expression at 10 nM by qRT-PCR analysis", "outline": "(§1)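 HepG2 hepatocarcinoma cells were incubated with the compound at 10 nM. FXR target-gene mRNA was quantified by qRT-PCR (n = 3), with significance at p < 0.05, 0.01 and 0.001.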"}, "HeLa [2]": {"system": "HeLa", "experiment": "Selectivity ratio for human FXR expressed in human HeLa cells co-expressing BSEP over GAL4-tagged human LXRbeta ligand binding domain expressed in HEK293T cells"}, "[3]": {"target": "Oxysterols receptor LXR-beta (Homo sapiens) (UniProt P55055)", "sequence (P55055 whole entry, the tested form may be a part)": "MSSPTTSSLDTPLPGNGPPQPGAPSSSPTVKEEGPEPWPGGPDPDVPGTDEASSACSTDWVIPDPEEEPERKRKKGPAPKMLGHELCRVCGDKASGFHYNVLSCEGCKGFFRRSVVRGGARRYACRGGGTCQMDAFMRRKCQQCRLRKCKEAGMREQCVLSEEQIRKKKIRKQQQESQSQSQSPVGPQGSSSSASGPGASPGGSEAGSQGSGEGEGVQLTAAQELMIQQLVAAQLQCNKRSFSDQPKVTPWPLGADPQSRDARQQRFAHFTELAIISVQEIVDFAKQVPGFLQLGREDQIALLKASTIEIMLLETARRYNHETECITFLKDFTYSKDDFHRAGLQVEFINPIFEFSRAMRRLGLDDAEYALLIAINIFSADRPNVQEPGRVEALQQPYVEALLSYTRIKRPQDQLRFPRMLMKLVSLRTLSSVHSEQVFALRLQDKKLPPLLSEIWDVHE", "experiment": "Transactivation of GAL4-tagged human LXRbeta ligand binding domain expressed in HEK293T cells at 1 uM after 12 to 14 hrs by dual-glo luciferase reporter gene assay", "conditions": "HEK-293T", "outline": "(§2)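 Run as a selectivity screen against each listed receptor (14 nuclear receptors plus TGR5), in both agonist and antagonist modes. Test concentration was 1 µM, with n = 3.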"}, "[4]": {"target": "Nuclear receptor subfamily 1 group I member 2 (Homo sapiens, UniProt O75469)", "sequence (O75469 whole entry, the tested form may be a part, canonical isoform)": "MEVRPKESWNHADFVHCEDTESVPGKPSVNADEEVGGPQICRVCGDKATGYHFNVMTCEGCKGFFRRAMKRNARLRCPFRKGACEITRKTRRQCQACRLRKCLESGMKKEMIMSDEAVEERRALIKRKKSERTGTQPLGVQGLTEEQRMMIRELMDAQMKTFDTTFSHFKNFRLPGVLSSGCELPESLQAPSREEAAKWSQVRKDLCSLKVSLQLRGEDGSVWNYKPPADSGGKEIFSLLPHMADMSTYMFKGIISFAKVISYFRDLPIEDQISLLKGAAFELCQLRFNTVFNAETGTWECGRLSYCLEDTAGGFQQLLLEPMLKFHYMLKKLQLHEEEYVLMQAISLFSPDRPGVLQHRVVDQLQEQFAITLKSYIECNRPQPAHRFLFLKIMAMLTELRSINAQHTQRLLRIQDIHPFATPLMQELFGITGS", "experiment": "Antagonist activity at GAL4-tagged human PXR isoform 1 ligand binding domain (138 to 434 residues) expressed in HEK293T cells at 1 uM after 12 to 14 hrs by dual-glo luciferase reporter gene assay", "conditions": "hek-293t", "outline": "as §2"}, "HeLa [5]": {"system": "HeLa", "experiment": "Selectivity ratio for human FXR expressed in human HeLa cells co-expressing BSEP over GAL4-tagged human PXR isoform 1 ligand binding domain (138 to 434 residues) expressed in HEK293T cells"}, "[6]": {"target": "T1, Bile acid receptor (Homo sapiens)", "experiment": "Modulation of FXR in human HepG2 cells assessed as induction of SHP mRNA expression at 10 nM by qRT-PCR analysis", "outline": "as §1"}, "[7]": {"target": "Peroxisome proliferator-activated receptor delta (Homo sapiens) (UniProt Q03181)", "sequence (Q03181 whole entry, the tested form may be a part)": "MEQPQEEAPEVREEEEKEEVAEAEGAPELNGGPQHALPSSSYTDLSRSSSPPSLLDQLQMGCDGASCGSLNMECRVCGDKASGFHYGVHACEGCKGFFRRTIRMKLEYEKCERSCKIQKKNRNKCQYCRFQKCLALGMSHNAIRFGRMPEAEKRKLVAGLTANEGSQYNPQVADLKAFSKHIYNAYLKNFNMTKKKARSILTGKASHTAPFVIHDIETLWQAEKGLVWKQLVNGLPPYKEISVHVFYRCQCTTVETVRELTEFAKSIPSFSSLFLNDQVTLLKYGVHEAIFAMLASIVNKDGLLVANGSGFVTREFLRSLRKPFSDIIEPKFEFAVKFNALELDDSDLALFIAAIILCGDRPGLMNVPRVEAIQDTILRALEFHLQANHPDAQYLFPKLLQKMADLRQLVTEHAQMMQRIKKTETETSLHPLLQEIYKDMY", "experiment": "Antagonist activity at GAL4-tagged human PPARdelta ligand binding domain expressed in HEK293T cells at 1 uM after 12 to 14 hrs by dual-glo luciferase reporter gene assay", "conditions": "HEK-293T", "outline": "as §2"}, "HeLa [8]": {"system": "HeLa", "experiment": "Selectivity ratio for human FXR expressed in human HeLa cells co-expressing BSEP over GAL4-tagged human PPARdelta ligand binding domain expressed in HEK293T cells"}, "[9]": {"target": "Oxysterols receptor LXR-beta (Homo sapiens) (UniProt P55055)", "experiment": "Antagonist activity at GAL4-tagged human LXRbeta ligand binding domain expressed in HEK293T cells at 1 uM after 12 to 14 hrs by dual-glo luciferase reporter gene assay", "conditions": "HEK-293T", "outline": "as §2"}},
  "note": "The source made the active and inactive calls. The calls are words filed in the database; no cut-off is given here.",
  "data": [
    {"smiles": "COc1ccc(CNc2c(-c3cc(Cl)ccn3)nc3ccc(Cl)cn23)cc1", "values": [
      {"measurement": "Activity", "setting": "[1]", "result": "Active"},
      {"measurement": "Selectivity ratio", "setting": "HeLa [2]", "result": 3000},
      {"measurement": "Activity", "setting": "[3]", "result": "inactive"},
      {"measurement": "inhibition (INH)", "setting": "[4]", "result": "Not Active"},
      {"measurement": "Selectivity ratio", "setting": "HeLa [5]", "result": 3000},
      {"measurement": "Activity", "setting": "[6]", "result": "Active"},
      {"measurement": "inhibition", "setting": "[7]", "result": "inactive"},
      {"measurement": "Selectivity ratio", "setting": "HeLa [8]", "result": 3000},
      {"measurement": "inhibition", "setting": "[9]", "result": "inactive"}
    ]}
  ]
}
